Experimental data pooled from the literature.
Compare with care: the assays were run in different laboratories. ≈ marks a conversion by molar mass, not a printed value.

| SMILES | organism | test | system | conditions | endpoint | value |
| --- | --- | --- | --- | --- | --- | --- |
| CC1(C)S[C@@H]2[C@H](NC(=O)[C@H](N)c3ccc(O)cc3)C(=O)N2[C@H]1C(=O)O | Escherichia coli | microbial growth, disc diffusion |  | 100 µg/mL, 24 h | inhibition zone | 20 mm |
| CC(C)(O/N=C(\C(=O)N[C@@H]1C(=O)N2C(C(=O)[O-])=C(C[n+]3ccccc3)CS[C@H]12)c1csc(N)n1)C(=O)O | Escherichia coli | microbial growth, disc diffusion |  | 2000 µg/mL, 24 h | inhibition zone | 5 mm |
| C=C/C=C(\C)CC[C@H]1C[C@@H](O)CC(=O)O1 | Staphylococcus aureus | microbial growth, broth dilution | ATCC6538P |  | MIC | 256 µg/mL (≈ 1220 µM) |
| O=C(O)c1cn(C2CC2)c2cc(N3CCNCC3)c(F)cc2c1=O | Escherichia coli | microbial growth, disc diffusion |  | 100 µg/mL, 24 h | inhibition zone | 25 mm |
| CC(O)CSc1nnc(-c2cc3ccccc3o2)n1-c1ccccc1 (stereo not shown) | Staphylococcus aureus | microbial growth, disc diffusion |  | 25 µg/disc | inhibition zone | 11.3 mm |
| CO/N=C(\C(=O)N[C@@H]1C(=O)N2C(C(=O)O)=C(COC(C)=O)CS[C@H]12)c1csc(N)n1 | Escherichia coli | microbial growth, broth dilution |  | clinical isolate | MIC90 | 64 µg/mL (≈ 141 µM) |
| CC(O)CSc1nnc(Cn2cnc3c2c(=O)n(C)c(=O)n3C)n1-c1ccccc1 (stereo not shown) | Escherichia coli | microbial growth, disc diffusion |  | 25 µg/disc | inhibition zone | 11 mm |
| CO/N=C(\C(=O)N[C@@H]1C(=O)N2C(C(=O)O)=C(CSC(=O)c3ccco3)CS[C@H]12)c1csc(N)n1 | Staphylococcus aureus | microbial killing | CVCC546 | 18 h | MBC | 2 µg/mL |
| CC(O)CSc1nnc(-c2cc3c(ccc4ccccc43)o2)n1-c1ccccc1 (stereo not shown) | Escherichia coli | microbial growth, disc diffusion |  | 25 µg/disc | inhibition zone | 15.7 mm |
| C[C@@H](O)[C@H]1C(=O)N2C(C(=O)O)=C(SCCN=CN)C[C@H]12 | Escherichia coli | microbial growth, disc diffusion |  | 2000 µg/mL, 24 h | inhibition zone | 18.5 mm |
